How the values were obtained:
[1] = Selectivity ratio of EC50 for human MRC5 cells to EC50 for blood stream form of Trypanosoma brucei; type: ADME, cell-based; details: read-out: Ratio EC50
In short: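 Ratio of EC50 in human MRC5 cells over EC50 in bloodstream-form T. brucei, both from 96-well HTS whole-cell assays. Each EC50 is the arithmetic mean of independent determinations, reported with SD and number of repeats.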

Trypanosoma brucei = experiment: Antitrypanosomal activity against blood stream form of Trypanosoma brucei after 69 hrs by resazurin-based fluorescence assay; type: functional, organism-based
In short: (§1)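 96-well HTS whole-cell assay against bloodstream-form T. brucei and human MRC5 cells. EC50 values are the arithmetic mean of independent determinations, with SD and number of repeats. Species selectivity is EC50 (MRC5)/EC50 (T. brucei).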

MRC5 = experiment: Cytotoxicity against human MRC5 cells after 3 days by resazurin-based fluorescence assay; type: cell-based; details: MRC5, 72 h; in short: as §1

Structure (SMILES) | selectivity ratio [1] | EC50 (Trypanosoma brucei) | EC50 (MRC5)
O=C1C=CC(O)(c2cc3ccccc3n2S(=O)(=O)c2ccc(CCCO)cc2)C=C1 | 2 | – | –
O=C1C=CC(O)(c2cc3ccc(F)cc3n2S(=O)(=O)c2ccccc2)C=C1 | 2 | 100 nM | 170 nM
Cc1ccc(S(=O)(=O)n2c(C3(O)C=CC(=O)C=C3)cc3ccncc32)cc1 | 2 | – | –
Nc1nc(N)nc(-n2cc(C3(O)C=CC(=O)C=C3)nn2)n1 | > 8 | – | > 50000 nM
O=C1C=CC(O)(c2cc3ccccc3n2S(=O)(=O)c2ccc(CCC(=O)N3CCOCC3)cc2)C=C1 | 2 | – | –
O=C1C=CC(O)(c2cc3ccccc3n2S(=O)(=O)c2ccccc2)C=C1 | 2 | 53 nM | 110 nM
COc1ccc(Cn2cc(C3(O)C=CC(=O)C=C3)nn2)cc1 | 3 | – | –
O=C1C=CC(O)(c2ccccc2)C=C1 | 2 | 750 nM | 1700 nM
O=C1C=CC(O)(c2nc3ccccc3s2)C=C1 | 2 | 77 nM | 180 nM
C#CC1(O)C=CC(=O)C=C1 | 1 | – | –
Oc1ccc(-c2nc3ccccc3s2)cc1 | – | > 50000 nM | > 50000 nM
O=C1C=CC(O)(c2cn(CCC(=O)Nc3ccccc3)nn2)C=C1 | 7 | – | –
COc1ccc(-n2cc(C3(O)C=CC(=O)C=C3)nn2)cc1 | 2 | 130 nM | 310 nM
O=C1C=CC(O)(c2cn(-c3ccc4ncsc4c3)nn2)C=C1 | 3 | – | –
CCOC(=O)Nc1ccc(S(=O)(=O)n2c(C3(O)C=CC(=O)C=C3)cc3ccccc32)cc1 | 2 | – | –
CC(=O)NCCc1ccc(S(=O)(=O)n2c(C3(O)C=CC(=O)C=C3)cc3ccccc32)cc1 | 3 | – | –
CS(=O)(=O)c1ccc(S(=O)(=O)n2c(C3(O)C=CC(=O)C=C3)cc3ccccc32)cc1 | 2 | – | –
O=C1C=CC(O)(c2cc3cnccc3n2S(=O)(=O)c2ccccc2)C=C1 | 2 | – | –
Nc1nc(N)nc(NCCCNC(=O)CCc2ccc(S(=O)(=O)n3c(C4(O)C=CC(=O)C=C4)cc4ccccc43)cc2)n1 | 5.6 | – | –
CC(=O)OC[C@H]1O[C@@H](n2cc(C3(O)C=CC(=O)C=C3)nn2)[C@H](OC(C)=O)[C@@H](OC(C)=O)[C@H]1OC(C)=O | > 5 | – | –
Nc1nc(N)nc(NCCCOC(=O)CCc2ccc(S(=O)(=O)n3c(C4(O)C=CC(=O)C=C4)cc4ccccc43)cc2)n1 | 2.7 | – | –
CN1CCN(C(=O)CCc2ccc(S(=O)(=O)n3c(C4(O)C=CC(=O)C=C4)cc4ccccc43)cc2)CC1 | 3 | – | –
O=C1C=CC(O)(c2cc3ccccc3n2S(=O)(=O)c2ccc(CCCN3CCOCC3)cc2)C=C1 | 3 | – | –
N=C(N)c1ccc(-n2cc(C3(O)C=CC(=O)C=C3)nn2)cc1 | > 5 | – | > 50000 nM
O=C1C=CC(O)(c2cc3ccccc3n2S(=O)(=O)c2ccc(CCC(=O)O)cc2)C=C1 | 4.5 | – | –
CN1CCN(CCCc2ccc(S(=O)(=O)n3c(C4(O)C=CC(=O)C=C4)cc4ccccc43)cc2)CC1 | 3 | – | –
COC(=O)CCc1ccc(S(=O)(=O)n2c(C3(O)C=CC(=O)C=C3)cc3ccccc32)cc1 | 2 | – | –
O=C1C=CC(O)(c2nc3ccccc3s2)C(Cl)=C1 (configuration not stated) | 1 | – | –
O=C1C=CC(O)(C#Cc2ccc(CC(=O)Nc3ccccc3)cc2)C=C1 | 0.3 | – | –

Source: ChEMBL document CHEMBL1944638, “Quinol derivatives as potential trypanocidal agents” (Bioorg Med Chem, 2012)
